# Compound activity (PubChem)
# TbMetRS inhib: T. brucei MetRS inhibitors, primary screen, biochemical, luminescence; AID 624268, 2012; 360,000 tested, 0.4% active; inhibition, % at 11.9 µM; purified T. brucei MetRS, ATP depletion, Kinase-Glo luminescence;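 active = inhibition above a per-plate cutoff of the control wells' mean inhibition plus 3 SD, cut at about 5.5% in these data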;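 note: 0% = DMSO wells median and 100% = median of wells with control inhibitor compound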
#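 assay system = parasite MetRS enzyme | timing = 15 min preincubation, 2 h reaction, all 25 °C | evaluation = percent inhibition relative to median high and low control wells | medium = HEPES buffer containing pyrophosphatase, BSA, spermine, DTT | compound = single dose, 11.9 µM final nominal, 0.9% final DMSO | detection = Kinase-Glo luminescence, ATP depletion format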
# pCIP destab: p/CIP-EGFP fusion destabilizers, primary screen, fluorescence, F442A cells. 16 h. decrease of EGFP signal, % at 10 µM. AID 1984, 2009. 290,000 tested, 0.01% active;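 active = EGFP signal decrease of at least 30% at 10 µM or well 3 SD below plate mean, unless failing retest; inactive = the rest, including hits failing retest or dose response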
# Target sequence (Q05BA5 1-1403): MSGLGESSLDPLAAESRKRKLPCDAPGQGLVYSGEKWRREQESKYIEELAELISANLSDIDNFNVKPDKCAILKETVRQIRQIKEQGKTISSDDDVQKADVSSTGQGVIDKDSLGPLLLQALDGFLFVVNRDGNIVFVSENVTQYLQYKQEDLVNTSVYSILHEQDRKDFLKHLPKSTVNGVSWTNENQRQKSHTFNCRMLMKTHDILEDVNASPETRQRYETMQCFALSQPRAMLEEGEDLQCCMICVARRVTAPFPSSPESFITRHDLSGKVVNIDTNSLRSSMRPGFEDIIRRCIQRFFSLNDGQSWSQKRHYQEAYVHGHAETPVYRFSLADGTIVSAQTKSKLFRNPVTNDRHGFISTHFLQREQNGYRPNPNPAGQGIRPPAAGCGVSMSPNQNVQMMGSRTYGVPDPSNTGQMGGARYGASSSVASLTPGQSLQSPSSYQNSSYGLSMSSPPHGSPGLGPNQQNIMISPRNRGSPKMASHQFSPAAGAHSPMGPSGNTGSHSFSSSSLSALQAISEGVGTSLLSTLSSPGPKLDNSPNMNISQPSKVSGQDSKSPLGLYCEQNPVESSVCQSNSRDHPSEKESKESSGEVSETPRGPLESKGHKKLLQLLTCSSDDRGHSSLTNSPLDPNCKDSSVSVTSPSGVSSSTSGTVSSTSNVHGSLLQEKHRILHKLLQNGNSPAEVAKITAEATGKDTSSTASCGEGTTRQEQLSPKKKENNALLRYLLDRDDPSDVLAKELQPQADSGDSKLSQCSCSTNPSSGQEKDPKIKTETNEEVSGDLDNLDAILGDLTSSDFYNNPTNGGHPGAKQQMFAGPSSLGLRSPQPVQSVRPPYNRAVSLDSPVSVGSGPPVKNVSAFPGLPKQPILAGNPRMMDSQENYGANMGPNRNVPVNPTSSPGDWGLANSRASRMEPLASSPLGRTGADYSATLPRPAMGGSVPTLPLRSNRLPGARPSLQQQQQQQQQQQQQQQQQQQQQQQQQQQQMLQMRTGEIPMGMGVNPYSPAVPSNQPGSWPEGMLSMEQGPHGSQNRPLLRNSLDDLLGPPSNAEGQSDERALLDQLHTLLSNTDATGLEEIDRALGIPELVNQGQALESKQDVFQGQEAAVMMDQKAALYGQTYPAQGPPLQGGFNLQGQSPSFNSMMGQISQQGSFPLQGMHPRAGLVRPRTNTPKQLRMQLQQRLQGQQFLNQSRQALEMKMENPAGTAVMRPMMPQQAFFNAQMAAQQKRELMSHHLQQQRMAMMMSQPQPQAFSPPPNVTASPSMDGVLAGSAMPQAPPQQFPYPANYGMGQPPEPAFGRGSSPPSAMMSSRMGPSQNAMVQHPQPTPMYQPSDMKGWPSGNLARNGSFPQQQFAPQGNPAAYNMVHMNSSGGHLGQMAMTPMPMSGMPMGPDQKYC
# APOBEC3G inh: APOBEC3G DNA deaminase inhibitors, primary screen, biochemical, fluorescence, single-stranded DNA substrate, uHTS. DNA dC->dU-editing enzyme APOBEC-3G (Homo sapiens), Q9HC16. recombinant A3G, ssDNA deamination FAM/TAMRA fluorescence. inhibition, % at 20 µM. 330,000 tested, 0.28% active. AID 493012, 2011;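 active = inhibition of at least 40% at 20 µM, with no more than 30% in the related APOBEC3A deaminase screen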;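 note: plate controls were DMSO wells with A3G for no effect and wells lacking A3G enzyme for full effect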
# PHOSPHO1 inh: PubChem AID 1565 | inhibition, % at 13.3 µM | Phosphoethanolamine/phosphocholine phosphatase (Homo sapiens), Q8TCT1 | 290,000 tested, 1.1% active | recombinant PHOSPHO1, absorbance phosphatase assay; in the data active = inhibition above about 60%
# A3A deaminase: APOBEC3A ssDNA deaminase inhibitors, primary screen, selectivity assay for APOBEC3G inhibitor project, biochemical, FAM/TAMRA oligo cleavage fluorescence | 330,000 tested, 0.41% active | recombinant A3A, FAM/TAMRA ssDNA deamination fluorescence | inhibition, % at 20 µM;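 active = at least 40% inhibition at 20 µM here, with at most 30% in a related deaminase screen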;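 note: plate controls were A3A with DMSO for no effect and wells lacking A3A enzyme for full effect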
# A3A conf: APOBEC3A deaminase inhibitors, retest, confirmation, selectivity assay for APOBEC3G inhibitor project, biochemical, single concentration, fluorescence readout | shares compounds with A3A deaminase | recombinant A3A, ssDNA deaminase UDG fluorescence assay | inhibition, % at 20 µM | 1,400 tested, 63% active;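 active = inhibition reaching a set limit, 80% of the first screen's cutoff, at 20 µM in any replicate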;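 note: plate controls were DMSO wells with A3A for no effect and wells lacking A3A enzyme for full effect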
# UDG A3A counter: E. coli UDG inhibitors, confirmation, counter-screen for APOBEC3A inhibitor project, biochemical, single concentration, fluorescence, FAM/TAMRA oligo; shares compounds with A3A deaminase; UDG counterscreen, FAM/TAMRA uracil oligo fluorescence; inhibition, % at 20 µM; 1,000 tested, under 10 active; AID 504714, 2011; call rule not given here
# Active calls of the source: *; . = no result shown. Shown are actives, neighbours in structure and some others; about 1.8% of the full set was active somewhere.
SMILES,TbMetRS inhib,pCIP destab,APOBEC3G inh,PHOSPHO1 inh,A3A deaminase,A3A conf,UDG A3A counter
CCCCCCCn1ccc(=N)cc1,0,-15,19,47,74*,74*,-1
O=C1ON=C(c2ccc(Cl)c([N+](=O)[O-])c2)/C1=C/c1cccc([N+](=O)[O-])c1O,0,.,23,.,82*,88*,-3
Cc1[nH]c2ccccc2c1/C=C(\C#N)C(=O)NC(C)c1ccccc1 (stereo not given),0,-5,9,94*,41*,72*,1
COc1ccc2cc(-c3[nH]ncc3CN3CCCN(c4ccccc4)CC3)ccc2c1,0,1,-1,35,-3,.,.
CCn1c(-c2ccc(C(C)(C)C)cc2)n[nH]c1=S,-1,-12,23,-2,1,.,.
C[N+](C)(C)CCCCCC(=O)/C=N/O,-1,-12,11,-5,53*,66*,3
NNc1nc2sc3c(c2c(=O)n1Cc1ccccc1)CCC3,0,-4,3,-2,3,.,.
CN(C[C@H](Cc1ccccc1)N(C[C@H](Cc1ccccc1)N(CCC(C)(C)C)N=O)N=O)N=O,0,-10,-6,26,98*,-3,-2
CC(C)CNC(=O)C1C(=O)Nc2ccccc2C(=O)N1C1CCCCC1 (stereo not given),0,.,.,.,.,.,.
COc1cc(OC)c2ccc(=O)oc2c1C(CCN1CCCC1)c1ccc2c(c1)OCO2 (stereo not given),0,-13,20,40,64*,-1,.
CC(C)COC(=O)N1CCCC1C(=O)Nc1nccs1 (stereo not given),-1,-3,22,-48,54*,27,.
COC(=O)c1ccc(-c2noc(CN(C)CC3CCCCO3)n2)cc1 (stereo not given),-1,8,-6,10,-5,.,.
CC(=O)Nc1nnc(SCC(=O)NCC2CCCO2)s1 (stereo not given),0,-4,10,86*,41*,40*,5
CCCCc1c(CCC)c(=N)c2ccccc2n1C,-1,-19,25,-78,42*,83*,4
CCOC(=O)N1CCN(C(=O)CSc2ccc(-c3ccc(OC)cc3)nn2)CC1,-1,-3,-4,68*,-1,.,.
C[n+]1ccccc1C1CCCC/C1=N\NC(N)=S (stereo not given),-1,-7,14,15,84*,55*,-1
CC(C)C1Nc2ccc(C(=O)O)cc2C2C=CCC21 (stereo not given),0,-29,28,10,40*,42*,6
C=CCN1C(=O)c2ccc(C(=O)N(C)CC(=O)Nc3ccccc3C(F)(F)F)cc2C1=O,0,2,-4,-120,0,.,.
CCN(C(=O)COC(=O)CSc1ccc(C)cc1C)c1c(N)n(Cc2ccccc2)c(=O)[nH]c1=O,0,.,.,.,.,.,.
CCOC(=O)c1cc(C#N)c(SCc2cccc3ccccc23)nc1C,-1,6,-6,2,0,.,.
CCCn1c(SCC(=O)NCCc2ccccc2)nnc1-c1ccco1,-1,13,-1,-11,-2,.,.
Cc1ccc2cc(C3C(C#N)=C(N)Oc4c3ccc3cccnc43)c(=O)[nH]c2c1 (stereo not given),0,4,-4,42,7,.,.
O=C(CNC(=O)c1cccc(F)c1)OCC(=O)N1CCCCC1,0,7,2,-4,41*,2,.
C=CCn1c(CCC(=O)O)ccc1-c1ccccc1,-1,-7,0,10,4,.,.
CCc1ccc(Nc2nnc(SCC(=O)Nc3sccc3C(N)=O)s2)cc1,0,-3,-8,15,-1,.,.
SMILES,TbMetRS inhib,pCIP destab,APOBEC3G inh,PHOSPHO1 inh,A3A deaminase,A3A conf,UDG A3A counter
CCC1=C/C(=C/c2sc3ccccc3[n+]2CC)CC(C)(C)C1,.,4,15,-3,21,.,.
Cc1ccc(N(C(=O)c2csnn2)C(C(=O)NC(C)(C)C)c2cccnc2)cc1 (stereo not given),0,-9,11,32,6,.,.
COCc1cc(C)nc(N2CCN(Cc3ccccc3)CC2)c1C#N,0,-8,16,78*,72*,66*,-2
CCOc1ccc(CNC(=S)N/N=C/c2ccncc2)cc1,0,8,-6,1,-3,.,.
O=[N+]([O-])c1ccc2nc(N3CCCC3)sc2c1,0,-5,18,20,45*,55*,-1
O=C1NC[C@H](CCCCN2C[C@H](Cc3ccc(O)cc3)N(Cc3ccccc3)C(=O)C2=O)N(CCc2ccc(O)cc2)C1=O,-1,.,.,.,.,.,.
CCOC(=O)C1=C(C)N=C2SC(C(=O)OC)=CC(=O)N2C1c1ccc(F)cc1 (stereo not given),0,-10,-9,50,54*,-1,-3
Cc1cc(=O)n(C2CCS(=O)(=O)C2)[nH]1 (stereo not given),1,-12,-4,36,-2,.,.
O=C(CN(c1ccccn1)S(=O)(=O)c1ccccc1)N/N=C/c1cccc([N+](=O)[O-])c1,0,-3,4,-2,44*,15,.
COc1cc(/C=C/c2noc(-c3ccccc3O)n2)ccc1OC(C)=O,0,-6,0,24,4,.,.
Oc1ccc(/C=N/Nc2ccnc3cc(Cl)ccc23)c(O)c1O,3,-3,18,12,10,.,.
COc1ccc(N(CC(=O)NCCSCc2ccco2)S(=O)(=O)c2ccccc2)cc1,0,-5,-3,35,-1,.,.
CCc1nn(C(CC)C(=O)NCCc2ccc(OC)cc2OC)c(=O)c2cc3occc3n12 (stereo not given),-1,14,-8,18,-5,.,.
COc1ccccc1-c1nn2c(-c3ccccc3Cl)nnc2s1,.,3,.,-5,.,.,.
COc1ccc(N2CC(C(=O)Nc3nnc(SCC(=O)NC(C)(C)C)s3)CC2=O)cc1 (stereo not given),0,-5,12,4,48*,8,.
Cc1ccc(S(=O)(=O)N2C[C@H]3N(C(=O)OC(C)C)N(C(=O)OC(C)C)C[C@H](OC(=O)NC4CCCC4)[C@@]3(O)C2)cc1,0,.,.,.,.,.,.
Cc1ccccc1C(=O)NCC(=O)NNC(=O)c1cccc(Cl)c1,0,.,-6,.,-1,.,.
CC(C)(C)c1ccc(COc2ccsc2C(=O)O)cc1,-1,4,-9,8,-2,.,.
CSc1nc2ccc(NC(=O)c3ccc(=O)[nH]c3)cc2s1,-1,-3,3,8,42*,23,.
N/C(=N/OC(=O)c1cccc([N+](=O)[O-])c1)c1cccc([N+](=O)[O-])c1,-1,-4,-4,-3,47*,7,5
CC(=O)NC(Cc1ccccc1C)C(=O)NC1CCN(c2nnnn2-c2ccccc2)CC1 (stereo not given),0,-6,10,15,4,.,.
